Test system: MS2 coat protein
Test: apparent Kd, MS2 coat protein; higher = weaker binding; RNA-MaP array; FMN 200 µM where present
Procedure, shortened: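 Designs were transcribed by stalled E. coli RNA polymerase on Illumina sequencing-chip clusters. They were titrated with SNAP-549-labelled MS2 coat protein from 0.7 or 1.5 nM, doubling to 3 µM, without and then with constant ligand. Buffer: 100 mM Tris-HCl pH 7.5, 80 mM KCl, 4 mM MgCl2, BSA, DTT, yeast tRNA, Tween-20. Green signal was normalised to red-channel RNA signal and control-cluster median Fmax. Apparent Kd is the median of filtered per-cluster binding-curve fits.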

[1] = designed as: OFF switch for flavin mononucleotide, no ligand
[2] = ligand present: flavin mononucleotide, designed as: OFF switch for flavin mononucleotide
[3] = designed as: ON switch for flavin mononucleotide, no ligand
[4] = ligand present: flavin mononucleotide, designed as: ON switch for flavin mononucleotide

| Sequence | apparent Kd [1] | apparent Kd [2] | apparent Kd [3] | apparent Kd [4] |
| --- | --- | --- | --- | --- |
| GUAAUUAUAUAGGAUAUCGAUUUUAUUAUUUAACGAGAAGGAUGAACAUGAGGAUCACCCAUGUGGUAUCAUGG | 0.164 µM | 0.177 µM | – | – |
| GCGUGCGAUAGGACGUCUGAGGGCAGAAGGCACAUGAGGAUCACCCAUGUAACGAUCUCUUCAAGUGAGGAUAUGUGCUCAUUG | 0.0297 µM | 0.114 µM | – | – |
| UGUCGGAGCAGAGGAUAUUACAUGAGGAUCACCCAUGUAUGAAACAAUAGCUGGAAACAGCAAUGUAAGAAGGCUGCUCCGACA | 0.00594 µM | 0.0113 µM | – | – |
| ACCUCACAUGAGGAUCACCCAUGUUAGGAUAUCUCGACACUCCGCGGGCGGUAGCGUCAGAGAAGGAACGUGCU | 0.0291 µM | 0.0249 µM | – | – |
| AGGUAACAUGAGGAUCACCCAUGUCAGGAUAUCAGGAAGAUUAGAAUAGAGUAGAGGAUGAGAAGGGACUAUAU | 0.032 µM | 0.0303 µM | – | – |
| GGACGUCACAUUAACAUGAGGAUCACCCAUGUCAAAGGACAUGAGGAUAUGGAUCCUAAUUGGAUCCAGAAGGCAUGGACGUCC | – | – | 0.398 µM | 0.0343 µM |
| ACAAAUGGAGGAUAUACAUGAGGAUCACCCAUGUAUAUCCUACAUGUGUGAUAAUAAUGUAGAAGGCCAUUUGA | 0.0137 µM | 0.012 µM | – | – |
| UUAUCUAUGUAAGGAUAUCGAUGAUAUACGCAUCCGACAUGAGGAUCACCCAUGUUUUAUUUUGUCGAGAAGGUACAUUGUCGG | – | – | 0.0611 µM | 0.0536 µM |
| AAGGAUCGCACAGGAUAUCAUACAUGAGGAUCACCCAUGUCAGAAAACAAAUGAGAAGGGUGCGCAUUAAUUGCUUGUGAAGAA | – | – | 0.0179 µM | 0.00465 µM |
| GGGUACAUCGGAGGAUAUCAUGUAAAUACAUGAGGAUCACCCAUGUCGAUGGAGACAUCGGAGAUUGAGAAGGCCGAUGGACCG | – | – | 0.163 µM | 0.00874 µM |
| AGUAUGCGGCAGGAUAUCCAUCCGCGGUGUGGUGGAGAAGGGCUGACAUGAGGAUCACCCAUGUGCGUCCUGUA | 0.0236 µM | 0.0379 µM | – | – |
| GUCAGCUCGUGAGGAUAUACAACACUGCUUCGGCAGUGUAUUAACAUCACAUGAGGAUCACCCAUGUAGAAGGCACGAGCUGAU | 0.00499 µM | 0.00745 µM | – | – |
| AAUAAACUCACAGGAUAUAGCAGAGGUCGCGUAAACUUACAGGCGACUAUGCUAGAAGGGUGACCACAUGAGGAUCACCCAUGU | – | – | 0.836 µM | 0.161 µM |
| UUGGACGGCGUAGGAUAUGUAGGAUAUUCCUACAUGAGGAUCACCCAUGUUGACAUGGAAGAAGGACAGAAGGACGAUGUCCAU | – | – | 0.303 µM | 0.00494 µM |
| UUGGACGUCGUAGGAUAUGUAGGAUAUUCCUACAUGAGGAUCACCCAUGUUGACAUGGAAGAAGCACAGAAGGACGAUGUCCAU | – | – | 0.15 µM | 0.0066 µM |
| UUAUUAAAUGUAGGAUAUGCAUAUUAUUAUUAUGCAGAAGGACAUGAGGAUCACCCAUGUAUAUUAUUAUUAUAUAUUAUAUAU | 0.0325 µM | 0.0713 µM | – | – |
| AUACCACGAGGAUAUCGUCUAUUUCACAUGAGGAUCACCCAUGUUAUCUUUGUUUCGUUUCGAGAAGGCGUGUUUU | 0.0331 µM | 0.0232 µM | – | – |
| GUAGCAUACCGAGGAUAUUCAGGGCGUAAAUAAACAUGAGGAUCACCCAUGUGGCGAAAGCCUAGGGAGAAGGCGGAAUGCUAC | – | – | 0.0171 µM | 0.0168 µM |
| AGAAACUACGAGAAGGACAUGUGGUCCAAAAUAAACAUGAGGAUCACCCAUGUAGGAUAUCGUAGUUUCAGGAUCGUGAGAUCA | 0.26 µM | 0.0123 µM | – | – |
| UAUCAAUUUAUGGGAUUAGAUUAUGAGGAUAUCAUUUUUUUAUACAUGAGGAUCACCCAUGUUUCUGAGAAGGCAUAAUUAAUA | – | – | 0.0169 µM | 0.00629 µM |
| GGAUAGGACAGAGGAUAUACUUGCUAGAGAUACUAGCAAAAUUUCCUCACAUGAGGAUCACCCAUGUAGAAGGCUGUCCUAUCG | 0.00695 µM | 0.0545 µM | – | – |
| AAGGGCGUGAUAACGCUCAUUAAAACAUGAGGAUCACCCAUGUAGGAUAUCCUACCGAAAUGGUAGGAGAAGGACAAGCAAUGA | 0.0219 µM | 0.0208 µM | – | – |
| UAAGUUGAGGAGAAGGGAGCACAUGAGGAUCACCCAUGUGGUUCUUUGUGCUCAGGAUAUCCAUGGAGCUCCGUCGAGUUCCAG | 0.0567 µM | 0.0166 µM | – | – |
| AAUAUAGAGCUGGAAAUAAACUCAACAUGAGGAUCACCCAUGUAGGAUAUCAGCACGAUAAGUGCUGAGAAGGACAUCCAGCUC | 0.0167 µM | 0.0171 µM | – | – |
| UCAGGCUUCGAGAAGGACAUGAAUCGUAGCAUUGCUACGAUGAAACAUACAUGAGGAUCACCCAUGUAGGAUAUCGGAGUCUGC | 0.00514 µM | 0.00555 µM | – | – |
| UUAGUGGUAGGAUAUCACCCAGGUUACAUGAGGAUCACCCAUGUGACUCAGCAGGCCAAGUGAGAAGGGCUGCUCC | 0.0223 µM | 0.02 µM | – | – |
| GAUCCUUCUGUUAGGAUAUGCUUUGGGCUUCCGCAGUAGAAGGAACAUGAGGAUCACCCAUGUCCGAUGCCGUC | 0.0746 µM | 0.101 µM | – | – |
| GUAGCUAUCGGAGGAUAUUCAUAUCGGAAACGGACAUGAGGAUCACCCAUGUGGCUAAAGCCUUGGGAGAAGGCCGAUAGCUAC | – | – | 0.12 µM | 0.00775 µM |

| Sequence | apparent Kd [1] | apparent Kd [2] | apparent Kd [3] | apparent Kd [4] |
| --- | --- | --- | --- | --- |
| GGAGCACAUAAAUACAUGAGGAUCACCCAUGUCAAAAGACAUGAGGAUAUGGAUCGGAAAACGAUCUAGAAGGCAUGGUGCUCC | – | – | 0.533 µM | 0.0209 µM |
| UCACGGCAUGUAGGAUAUGCAUAGCAUUGCUAUGCAGAAGGACAUGAGGAUCACCCAUGUAUGUAUUCCAUACUAUUCCCGUGU | 0.00742 µM | 0.0148 µM | – | – |
| CCGCUCUUGGUCAGGAUAUCUAUGCGGGCCAGCACAGAGAAGGGACAUGAGGAUCACCCAUGUUUCGGGAUGUA | 0.0223 µM | 0.0389 µM | – | – |
| AAAAAACAUGAGGAUCACCCAUGUCAGGAUAUCGUUGAAAAAAAAAAAAAAAAAAAAGCGAGAAGGGACACGAA | 0.0726 µM | 0.0682 µM | – | – |
| UUCUUACGAGGAUAUCGAUGGUGGAACAUGAGGAUCACCCAUGUAUGAGAUAUUGUAUUUCGAGAAGGCGUUCAGU | 0.0552 µM | 0.0362 µM | – | – |
| UUUGUUGUUGUGAGGAUAUCGUAGUUAUUUUGUAACGAGAAGGCACAUGAGGAUCACCCAUGUUUUUUGAUGGU | 0.0227 µM | 0.09 µM | – | – |
| UAGUAUAAGGGCAUUACACAUGAGGAUCACCCAUGUACGUUAGAGGAUAUGCAUUACAGUUGAACGUAGAAGGUUAGAGAAGGG | 0.0736 µM | 0.0803 µM | – | – |
| AAAAUCACAUGAGGAUCACCCAUGUACCGAGUUAAGGCUACAUAGGAUAUGACAAGUAUAGCUUGUCAGAAGGGUGAGUCUCGC | – | – | 0.0582 µM | 0.0977 µM |
| GUGACGAAUGUAGGAUAUGCUGAGGAUAACUCAGCAGAAGGACAUGAGGAUCACCCAUGUACUAUGAGUGAAUAAUAACGUCAC | 0.0822 µM | 0.756 µM | – | – |
| AAAUAGUUAGGAUAUACAUGAGGAUCACCCAUGUGGACUUAUGGCGAUUAAUUUAGUGGUAGAAGGGACUAAAA | 0.0372 µM | 0.0476 µM | – | – |
| UUGAUUAUACAAGGAUAUCAAUUGUAAUUAAGACUUACAUGAGGAUCACCCAUGUUAAUAUUUUAUGAGAAGGUGUAUUUUCAG | – | – | 0.0383 µM | 0.0257 µM |
| UACAUGUGAGGAUAUGUACGAGGCCCUGACGGGUCUCGCAGGCAGAAGGCACAUGAGGAUCACCCAUGUGACCG | 0.0247 µM | 0.0966 µM | – | – |
| GCCUUAUCCGUCAGGAUAUACAGCUGUUAGUUGUUGUAGAAGGGACAUGAGGAUCACCCAUGUACGUACCAUUG | 0.0192 µM | 0.0222 µM | – | – |
| GGAGCUCCAGCGCAGGAUAUCGACCCAGGGACAUGAGGAUCACCCAUGUUCCAAAAAAAAUGGGUCGAGAAGGGCGUUGGAGAGCC | – | – | 0.0126 µM | 0.00962 µM |
| GGACAGUGUCGUUAUCCGUAGCGAACAUGAGGAUCACCCAUGUAGGAUAUGUUAUUAAACUAAUAACAGAAGGACGUUGGUCUC | 0.0248 µM | 0.125 µM | – | – |
| AUCAAGUGAGGAUAUGAUAAUACAACAAACAAACAUCUACAUCAGAAGGCACAUGAGGAUCACCCAUGUUAAUC | 0.0227 µM | 0.0271 µM | – | – |
| UGAGACCUCACAGGAUAUGCUGGACUUUGUCCAGCAGAAGGGUGAAAACAUGAGGAUCACCCAUGUAUGGUCUCCAAAUUUAAA | – | – | 0.187 µM | 0.0136 µM |
| UACAUGAGGAUCACCCAUGUUUUGUCGUGUAUGGUAUUUAUCUAGGAUAUCAAUGUAUUUAUUUAUGAGAAGGAGAAUAUUAAU | 0.0411 µM | 0.0393 µM | – | – |
| AUCCGGCGUGUAGGAUAUGGAUCCGAUUAGGAUCCAGAAGGACAUGAGGAUCACCCAUGUACAUGUAAACAGUCAUCACCGGAG | 0.0102 µM | 0.0564 µM | – | – |
| GGAUCGAAUGUGAGGAUAUACCUAUGGAAACAUAGGUAGAAGGCACAUGAGGAUCACCCAUGUCCUAACGGUCC | 0.419 µM | 0.456 µM | – | – |
| CUCAUGUGAGGAUAUCAGUAGUAAAAAAAUAAAAUUACUACUGAGAAGGCACAUGAGGAUCACCCAUGUGCCUU | 0.0156 µM | 0.0129 µM | – | – |
| CUCCGCGCUGUCAGGAUAUCCAGGGCCUACCGGCCGGAGAAGGGACAUGAGGAUCACCCAUGUUCGGGUUAGCA | 0.0157 µM | 0.0176 µM | – | – |
| UAUAUAUAGUAAGGAUAUGUAAUUAUUUUAUAGACAGAAGGUACUGACAUGAGGAUCACCCAUGUUUUAGUGUGGGCAUGUAGA | 0.0853 µM | 0.13 µM | – | – |
| ACCUCACAUGAGGAUCACCCAUGUCAGGAUAUUCAAACAGGCGAAACUCCGCCUUCUCGAAGAAGGGACAUUAA | 0.0159 µM | 0.0645 µM | – | – |
| UGUAUGGACAGAGGAUAUACGGCUAGGAGAUACUAGCUACUAUUCCUCACAUGAGGAUCACCCAUGUAGAAGGCUGUCCAUACU | 0.018 µM | 0.145 µM | – | – |
| UGUAAGAUGCAGAAGGUGUUAGCUAGAGCUACGACAUGAGGAUCACCCAUGUACUAGAAACAGUACAAGGAUAUGCAUCUUACC | – | – | 0.0196 µM | 0.00643 µM |
| UAUAUAUAGUAAGGAUAUGUAAUUAGUUUAUAAACAGAAGGUACUGACAUGAGGAUCACCCAUGUUUUAGUGUGGGCAUGUAGA | 0.0877 µM | 0.134 µM | – | – |
